The record followed here is ChEMBL document CHEMBL4765333, “Novel NO-releasing scopoletin derivatives induce cell death via mitochondrial apoptosis pathway and cell cycle arrest” (Eur J Med Chem, 2020).

Experiment [1] can be described thus: Anticancer activity against human MDA-MB-231 cells assessed as inhibition of cell proliferation measured after 48 hrs by MTT assay. The format is functional, cell-based. The settings on record: MDA-MB-23, 48 h. The gist of the method: (§1)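 Cells seeded at ~5,000/well, grown 24 h to partial monolayer, then exposed 48 h at 37°C, 5% CO2 to 0.5, 1, 2, 4, 10 and 20 µM (DMSO ≤0.1%). MTT final 0.5 mg/ml for 4 h, formazan dissolved in DMSO, A570. Survival expressed as % of untreated control; IC50 from dose-response curves; three independent experiments. MDA-MB-231, MCF-7, HepG2 in DMEM; A549 and LO-2 in RPMI-1640; 10% FBS.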

The next experiment concerns MCF7. The experiment in a line: Anticancer activity against human MCF7 cells assessed as inhibition of cell proliferation measured after 48 hrs by MTT assay. Type of experiment: functional, cell-based. The following applies: MCF7, 48 h. In a few lines: as §1
On the technique in general: Formazan colour is commonly taken as a measure of viable cells.

A further experiment has as its system HepG2. The experiment in a line: Anticancer activity against human HepG2 cells assessed as inhibition of cell proliferation measured after 48 hrs by MTT assay. Type of experiment: functional, cell-based. The following applies: HepG2, 48 h. In a few lines:
as §1

Experiment [2] concerns MDA-MB-231. The experiment in a line: Antiproliferative activity against human MDA-MB-231 cells assessed as inhibition of cell proliferation rate at 4 uM pretreated with 40 uM NO scavenger, hemoglobin for 2 hrs followed by addition of compound and measured after 48 hrs by MTT assay. The format is functional. In a few lines:
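MDA-MB-231 cells pretreated 2 h with the NO scavenger hemoglobin (2.5, 5, 10, 20, 40 µM), then given compound at 4 µM for a further 48 h. Inhibition rate read by MTT assay; mean ± SD, n = 3.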

Experiment [3] has as its system MDA-MB-231. Description: Induction of apoptosis in human MDA-MB-231 cells after 24 hrs by Hoechst33342 staining based fluorescence inverted microscopic analysis. The format is functional, cell-based. The settings on record: dose 0.5-1.5 µM. In a few lines:
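MDA-MB-231 cells (5×10^4/well) attached 24 h, then treated 24 h with 0.5, 1 or 1.5 µM (DMSO vehicle control). Stained with Hoechst 33342 at 10 µg/ml for 5 min at 37°C in the dark, washed with PBS, and examined by inverted fluorescence microscopy for apoptotic nuclear morphology.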

Experiment [4] deals with MDA-MB-231. Description: Induction of apoptosis in human MDA-MB-231 cells assessed as necrotic cell at 1 uM after 24 hrs by Annexin V/propidium iodide staining based flow cytometric analysis (reference value: 0.019%). The format is functional. The gist of the method:
(§2)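 MDA-MB-231 cells (2×10^5/well) attached 24 h, then treated 24 h with 1, 1.5, 2 or 3 µM, DMSO as control. Cells harvested, PBS-washed, resuspended in binding buffer, stained with Annexin V and PI for 30 min at 37°C in the dark, and analysed by flow cytometry for quadrant percentages; three experiments.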
In general terms: In flow cytometry, cells or beads pass a laser one at a time.

Experiment [5] has as its system MDA-MB-231. The experiment in a line: Induction of apoptosis in human MDA-MB-231 cells assessed as early apoptotic cells at 1.5 uM after 24 hrs by Annexin V/propidium iodide based flow cytometric analysis (reference value: 0.94%). The format is functional. In a few lines:
as §2

Experiment [6] deals with MDA-MB-231. The experiment in a line: Induction of apoptosis in human MDA-MB-231 cells assessed as viable cells at 1.5 uM after 24 hrs by Annexin V/propidium iodide based flow cytometric analysis (reference value: 99%). The format is functional. The following applies: read-out: Activity. In a few lines: as §2
Experiment [7] relates to MDA-MB-231. Description: Induction of apoptosis in human MDA-MB-231 cells assessed as late apoptotic cells at 2 uM after 24 hrs by Annexin V/propidium iodide based flow cytometric analysis (reference value: 0.038%). Type of experiment: functional. In a few lines: as §2
For experiment [8], the system named is MDA-MB-231. Description: Induction of apoptosis in human MDA-MB-231 cells assessed as viable cells at 2 uM after 24 hrs by Annexin V/propidium iodide based flow cytometric analysis (reference value: 99%). The format is functional. The following applies: read-out: Activity. In a few lines: as §2
For experiment [9], the system named is MDA-MB-231. Description: Induction of apoptosis in human MDA-MB-231 cells assessed as late apoptotic cells at 3 uM after 24 hrs by Annexin V/propidium iodide based flow cytometric analysis (reference value: 0.038%). The format is functional. In a few lines:
as §2

The nature of experiment [10]: Induction of intracellular reactive oxygen species generation in human MDA-MB-231 cells assessed as proportion of FL1-H negative cells at 1 uM measured after 24 hrs by DCFH-DA staining based flow cytometry analysis (reference value: 52.2%). Type of experiment: functional, MDA-MB-23.
Experiment [11] concerns MDA-MB-231. Description: Induction of intracellular reactive oxygen species generation in human MDA-MB-231 cells at 2 uM measured after 24 hrs by DCFH-DA staining based flow cytometry analysis relative to control. The format is functional. In a few lines:
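MDA-MB-231 cells at 2×10^5 cells/well, grown 24 h, exposed 24 h to compound (1, 1.5, 2 µM) or DMSO control. Cells then took up DCFH-DA for 30 min at 37°C in the dark, were PBS-washed, resuspended in serum-free medium and analysed by flow cytometry. Relative DCF level vs control; mean ± SD, n = 3.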

In experiment [12] the test system is MDA-MB-231. The experiment in a line: Induction of reactive oxygen species production in human MDA-MB-231 cells at 2 uM preincubated with ROS scavenger, NAC for 2 hrs followed by incubation with compound for 24 hrs by DCFH-DA staining based flow cytometry analysis relative to control. Type of experiment: functional. The gist of the method:
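MDA-MB-231 seeded at 2×10^5 cells/well, grown 24 h, pretreated with NAC (2.5 mM) for 2 h, then given 2 µM compound for 24 h. Cells loaded with DCFH-DA 30 min at 37°C in the dark, washed in PBS, resuspended in serum-free medium and read by flow cytometry; three independent experiments.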

In experiment [13] the test system is MDA-MB-231. Description: Induction of apoptosis in human MDA-MB-231 cells assessed as up-regulation of Bax expression at 1.5 to 6 uM measured after 8 hrs by Western blot analysis. The format is functional, cell-based. The settings on record: dose 1.5-6 µM. The gist of the method: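 MDA-MB-231 cells (8×10^5 per 60 mm dish) attached 24 h, then exposed 8 h to 1.5, 3 or 6 µM, DMSO as control. Lysates quantified by BCA; 30 µg protein run on 4–20% SDS-PAGE, transferred to PVDF, probed for Bcl-2, Bax, Bad, cleaved caspase-9, cleaved caspase-3 and PARP, with ECL detection. Densitometric relative levels; three experiments.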
A general note: In western blotting, separated proteins are transferred to a membrane and probed.

The next experiment has as its system MDA-MB-23. Description: Inhibition of colony formation in human MDA-MB-231 cells incubated for 24 hrs followed by culturing in fresh medium for 10 days by crystal violet staining based assay. The format is functional, cell-based. The settings on record: dose 0.25-1 µM. The gist of the method: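 MDA-MB-231 seeded at 1.5×10^3 cells/well, 24 h attachment, then 24 h exposure to compound (0.25, 0.5, 1 µM) or DMSO; fresh medium for a further 10 days. Fixed in 4% paraformaldehyde 0.5 h at 4°C, crystal violet stained, dye dissolved in DMSO and absorbance read at 590 nm; performed three times.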

In experiment [14] the test system is MDA-MB-231. Description: Induction of cell cycle arrest in human MDA-MB-231 cells assessed as accumulation at G2/M phase at 1 uM measured after 24 hrs by propidium iodide staining based flow cytometric method (reference value: 18.55%). The format is functional.
Experiment [15] is described as follows: Induction of intracellular reactive oxygen species generation in human MDA-MB-231 cells assessed as proportion of FL1-H negative cells at 1.5 uM measured after 24 hrs by DCFH-DA staining based flow cytometry analysis (reference value: 52.2%). The format is functional, MDA-MB-23.
The nature of experiment [16]: Induction of intracellular reactive oxygen species generation in human MDA-MB-231 cells assessed as proportion of FL1-H negative cells at 2 uM pretreated with ROS scavenger, NAC for 2 hrs prior to incubation with compound and measured after 24 hrs by DCFH-DA staining based flow cytometry analysis (reference value: 52.2%). The format is functional, MDA-MB-23.

SMILES strings stand for the structures. Calls of active or inactive are those of the source. No cut-off for these calls is given here.

A word on the IC50: it is the concentration that gives 50% inhibition. The inhibition is the share of the control response that was lost under treatment. With `COc1cc2cc(N)c(=O)oc2cc1OCCCOc1no[n+]([O-])c1S(=O)(=O)c1ccccc1`, the IC50 in [1] is 1230 nM; with MCF7 it was 1910 nM; in the experiment with HepG2 it was 2810 nM. Also, the inhibition at 4 µM with MDA-MB-231 [2] came to 39.5%. Further, the Activity entry in the experiment on MDA-MB-231 [3] is “Dose-dependent effect”; in the experiment with MDA-MB-231 [4], 0.21%; with MDA-MB-231 [5], 10.8%; in the experiment with MDA-MB-231 [7] it was 15.8%; in the experiment on MDA-MB-231 [9] it was 20.5%; in experiment [10], 35%. Also, the Activity is listed as 24.58% with MDA-MB-231 [14], 17.3% in experiment [15] and 49% in experiment [16]. Also, in the experiment with MDA-MB-231 [6], the viability at 1.5 µM is 75.7%. Besides, in the experiment with MDA-MB-231 [8], the viability at 2 µM was found to be 71.1%. Further, the “fold change (FC)” value with MDA-MB-231 [11] turned out to be 2.16; in the experiment with MDA-MB-231 [12] it was 1.09. Moreover, the result in the experiment with MDA-MB-231 [13] was Active. For the same molecule, in the experiment with MDA-MB-23, the inhibition entry was “Dose-dependent effect”.
